Measured values from ChEMBL document CHEMBL3102834, “Discovery of 5-substituted pyrrolo[2,3-d]pyrimidine antifolates as dual-acting inhibitors of glycinamide ribonucleotide formyltransferase and 5-aminoimidazole-4-carboxamide ribonucleotide formyltransferase in de novo purine nucleotide biosynthesis: implications of inhibiting …” (J Med Chem, 2013).
The source made the active and inactive calls. No cut-off for these calls is given here.

Legend:
[1] = Cytotoxicity against chinese hamster R2(VC) cells after 96 hrs by CellTitre-Blue fluorescence assay; type: functional, cell-based; details: Cricetulus griseus
Method in brief: (§1)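 CHO sublines were grown in FF-RPMI/DFBS; transfectants were maintained with G418. Cells were exposed to antifolate (0–1 μM) for 96 h at 37 °C with 2 nM LCV (RT16) or 25 nM LCV (R2/PCFT4). PC43-10 cells were grown in standard RPMI1640/DFBS instead. FRα specificity was tested by adding 200 nM folic acid. Viable cells were read by CellTiter-Blue fluorescence (ex 560/em 590), and IC50 was taken from dose–response curves; means of 3–10 experiments.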

R2 [2] = assay: Cytotoxicity against chinese hamster R2 cells expressing human PCFT4 after 96 hrs by CellTitre-Blue fluorescence assay; type: functional, cell-based, Cricetulus griseus; details: R2, 96 h
[3] = Cytotoxicity against chinese hamster RT16 cells expressing human FRalpha after 96 hrs by CellTitre-Blue fluorescence assay in presence of folic acid; type: functional, cell-based; details: Cricetulus griseus, RT16, 96 h; method in brief: as §1
R2 [4] = assay: Cytotoxicity against chinese hamster R2 cells after 96 hrs by CellTitre-Blue fluorescence assay; details: Cricetulus griseus, R2, 96 h
[5] = biological target: Folate receptor alpha (Homo sapiens) (UniProt P15328); assay: Displacement of [3H]folic acid from human FRalpha expressed in chinese hamster RT16 cells after 15 mins by scintillation counting analysis; type: cell-based
Sequence of Folate receptor alpha (Homo sapiens) (P15328 25-234 limits assumed): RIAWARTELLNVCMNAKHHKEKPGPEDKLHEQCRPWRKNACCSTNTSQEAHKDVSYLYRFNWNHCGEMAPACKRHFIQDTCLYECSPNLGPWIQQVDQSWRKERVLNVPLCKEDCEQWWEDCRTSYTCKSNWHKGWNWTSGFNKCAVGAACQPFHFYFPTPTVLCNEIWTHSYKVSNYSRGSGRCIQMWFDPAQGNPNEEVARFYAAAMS
Method in brief: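 FRα-expressing RT16 CHO cells (~1.5 × 10^6) were grown as monolayers. Bound folates were stripped with ice-cold acetate buffer (pH 3.5), then neutralised with HEPES-buffered saline (pH 7.4). Cells were then competed with [3H]folic acid against graded unlabelled ligand. Bound label read by scintillation, normalised to Folin-phenol protein (pmol/mg). Relative affinity = inverse molar ratio for 50% displacement, folic acid set at 1. Three experiments.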

KB [6] = assay: Cell cycle arrest in human KB cells assessed as accumulation at G2/M phase at 1 uM after 96 hrs by propidium iodide staining-based flow cytometry (reference value: 13.2%); type: functional
KB [7] = assay: Cell cycle arrest in human KB cells assessed as accumulation at S phase at 1 uM after 96 hrs by propidium iodide staining-based flow cytometry (reference value: 15.9%); type: functional
KB [8] = assay: Cell cycle arrest in human KB cells assessed as accumulation at G1/G0 phase at 1 uM after 96 hrs by propidium iodide staining-based flow cytometry (reference value: 67.4%); type: functional
KB [9] = assay: Cell cycle arrest in human KB cells assessed as accumulation at sub-G1 phase at 1 uM after 96 hrs by propidium iodide staining-based flow cytometry (reference value: 3.5%); type: functional
[10] = biological target: T1, Reduced folate transporter (Homo sapiens) (UniProt P41440); assay: Inhibition of human RFC expressed in chinese hamster PC43-10 cells assessed as reduction of [3H]MTX uptake at 10 uM after 48 hrs by scintillation counting analysis relative to control; type: cell-based
T1 sequence (whole entry): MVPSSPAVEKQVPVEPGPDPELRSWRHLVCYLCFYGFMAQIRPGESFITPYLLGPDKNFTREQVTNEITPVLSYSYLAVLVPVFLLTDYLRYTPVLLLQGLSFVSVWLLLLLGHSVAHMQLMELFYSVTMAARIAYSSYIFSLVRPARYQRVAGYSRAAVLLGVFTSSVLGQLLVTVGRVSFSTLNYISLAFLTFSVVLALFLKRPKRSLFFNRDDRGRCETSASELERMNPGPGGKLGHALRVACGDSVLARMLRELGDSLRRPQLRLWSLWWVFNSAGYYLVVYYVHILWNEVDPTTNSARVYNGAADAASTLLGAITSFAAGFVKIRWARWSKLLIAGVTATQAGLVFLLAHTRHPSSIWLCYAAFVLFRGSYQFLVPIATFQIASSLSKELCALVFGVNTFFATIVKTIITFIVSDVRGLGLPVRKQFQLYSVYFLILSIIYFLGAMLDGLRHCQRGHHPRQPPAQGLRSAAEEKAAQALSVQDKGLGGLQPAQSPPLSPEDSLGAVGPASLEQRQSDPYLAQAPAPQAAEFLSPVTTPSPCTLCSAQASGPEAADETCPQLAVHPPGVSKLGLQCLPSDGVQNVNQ
Method in brief: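 PC43-10 CHO cells expressing human RFC (~1.5 × 10^6) were seeded 48 h before assay. Uptake of 0.5 μM [3H]MTX was run in Hank's balanced salts for 2 min at 37 °C, with or without 10 μM unlabelled inhibitor, and stopped with ice-cold PBS. Cells were dissolved in 0.5 N NaOH, counted by scintillation and normalised to Folin-phenol protein (pmol/mg). RFC-null R2 cells gave baseline. Three experiments.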

[11] = (§2) Inhibition of GARFTase in human KB cells assessed as incorporation of [14C]-glycine into [14C]-formyl GAR incubated 30 mins prior to [14C]-glycine addition measured after 16 hrs by radiometric assay in presence of azaserin; type: cell-based
Method in brief: (§3)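 KB cells were preincubated 1 h in folate- and glutamine-free medium with 2 nM LCV and a range of drug concentrations. Azaserine (4 μM final) was added for 30 min, then 2 mM glutamine and [14C(U)]glycine (0.1 mCi/L) for 16 h at 37 °C. TCA extracts were ether-washed and run on AG1×8 anion exchange. [14C]formyl GAR was measured per mg protein, and IC50 was set against DMSO controls; three experiments.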

KB [12] = assay: as §2; type: cell-based; method in brief: as §3
KB [13] = assay: Induction of apoptosis in human KB cells assessed as viable cells at 1 uM after 96 hrs by Annexin V-FITC/7-AAD staining-based flow cytometry (RVB = 89.6%); type: functional; details: read-out: Activity
KB [14] = assay: Induction of apoptosis in human KB cells assessed as necrotic cells at 1 uM after 96 hrs by Annexin V-FITC/7-AAD staining-based flow cytometry (RVB = 7.80%); type: functional
KB [15] = assay: Induction of apoptosis in human KB cells assessed as late apoptotic cells at 1 uM after 96 hrs by Annexin V-FITC/7-AAD staining-based flow cytometry (reference value: 2.09%); type: functional
KB [16] = assay: Induction of apoptosis in human KB cells assessed as early apoptotic cells at 1 uM after 96 hrs by Annexin V-FITC/7-AAD staining-based flow cytometry (reference value: 0.485%); type: functional
KB [17] = assay: Cytotoxicity against human KB cells expressing human RFC/FRalpha/PCFT assessed as depletion of ATP pools at 1 uM after 24 hrs by ion-pair HPLC analysis; type: functional
Method in brief: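 KB cells in FF-RPMI/10% DFBS with 2 mM glutamine and 2 nM LCV were exposed to 1 μM drug for 24 h. They were trypsinized and washed, and nucleotides were extracted. ATP was quantified by reversed-phase ion-pair HPLC on a C18 column. Results are means ± standard errors.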

KB [18] = assay: Cytotoxicity against human KB cells expressing human RFC/FRalpha/PCFT after 96 hrs by CellTitre-Blue fluorescence assay in presence of thymidine/adenosine; type: functional, cell-based
Method in brief: (§4)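 KB cells were grown in FF-RPMI with DFBS and 2 nM LCV, exposed to antifolate (0–1 μM) for 96 h at 37 °C, and read by CellTiter-Blue fluorescence. IC50 was taken from dose–response curves relative to untreated cells. Protection arms added adenosine 60 μM, thymidine 10 μM, AICA 320 μM, or folic acid 200 nM. Means of 3–10 experiments.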

KB [19] = assay: Cytotoxicity against human KB cells expressing human RFC/FRalpha/PCFT after 96 hrs by CellTitre-Blue fluorescence assay in presence of adenosine/AICA/thymidine; type: functional, cell-based; method in brief: as §4
KB [20] = assay: Cytotoxicity against human KB cells expressing human RFC/FRalpha/PCFT after 96 hrs by CellTitre-Blue fluorescence assay in presence of folic acid; type: functional, cell-based; method in brief: as §4
KB [21] = assay: Cytotoxicity against human KB cells expressing human RFC/FRalpha/PCFT after 96 hrs by CellTitre-Blue fluorescence assay; type: functional, cell-based; method in brief: as §4
[22] = Cytotoxicity against chinese hamster RT16 cells expressing human FRalpha after 96 hrs by CellTitre-Blue fluorescence assay; type: functional, cell-based; details: Cricetulus griseus, RT16, 96 h; method in brief: as §1
[23] = Cytotoxicity against chinese hamster PC43-10 cells expressing human RFC after 96 hrs by CellTitre-Blue fluorescence assay; type: functional, cell-based; details: Cricetulus griseus, PC43-10, 96 h; method in brief: as §1
KB [24] = assay: Cell cycle arrest in human KB cells assessed as accumulation at G1/G0 phase at 1 uM after 48 hrs by propidium iodide staining-based flow cytometry relative to control; type: functional

Compound: Nc1nc2[nH]c(CCCCCCc3ccc(C(=O)N[C@@H](CCC(=O)O)C(=O)O)cc3)cc2c(=O)[nH]1
- IC50 [1]: > 1000 nM
- IC50 (R2 [2]): > 1000 nM

Compound: Nc1nc2[nH]cc(Cc3ccc(C(=O)N[C@@H](CCC(=O)O)C(=O)O)cc3)c2c(=O)[nH]1
- IC50 [1]: > 1000 nM
- IC50 (R2 [2]): > 1000 nM
- IC50 [3]: > 1000 nM
- IC50 (R2 [4]): > 1000 nM

Compound: CN(Cc1cnc2nc(N)nc(N)c2n1)c1ccc(C(=O)N[C@@H](CCC(=O)O)C(=O)O)cc1 [METHOTREXATE]
- inhibition [5]: inactive
- IC50 [1]: > 1000 nM

Compound: Cc1nc(=O)c2cc(CN(C)c3ccc(C(=O)N[C@@H](CCC(=O)O)C(=O)O)s3)ccc2[nH]1 [RALTITREXED]
- IC50 [1]: > 1000 nM

Compound: Nc1nc2[nH]c(CCCCc3ccc(C(=O)N[C@@H](CCC(=O)O)C(=O)O)cc3)cc2c(=O)[nH]1
- Activity (KB [6]): 1.2%
- Activity (KB [7]): 31.4%
- Activity (KB [8]): 22.3%
- Activity (KB [9]): 45.1%
- Activity [5]: Active
- inhibition [10]: < 25%
- IC50 [1]: > 1000 nM
- IC50 [11]: 5.71 nM
- inhibition (KB [12]): Dose-dependent effect
- viability at 1 µM (KB [13]): 35%
- Activity (KB [14]): 0.748%
- Activity (KB [15]): 28.8%
- Activity (KB [16]): 35.5%

Compound: Nc1nc2[nH]cc(CCc3ccc(C(=O)N[C@@H](CCC(=O)O)C(=O)O)cc3)c2c(=O)[nH]1 [PEMETREXED]
- Activity (KB [6]): 7.5%
- Activity (KB [7]): 27.5%
- Activity (KB [8]): 47.8%
- Activity (KB [9]): 17.3%
- inhibition at 1 µM (KB [17]): 60%
- Activity (KB [18]): inactive
- Activity (KB [19]): Active
- IC50 (KB [20]): 690 nM
- IC50 (KB [21]): 9.94 nM
- IC50 [1]: > 1000 nM
- IC50 [22]: 18.2 nM
- IC50 [3]: > 1000 nM
- IC50 [23]: 30.6 nM
- Activity (KB [24]): Active
- IC50 [11]: 11.7 nM
- inhibition (KB [12]): Dose-dependent effect
- viability at 1 µM (KB [13]): 64.6%
- Activity (KB [14]): 0.271%
- Activity (KB [15]): 4.56%
- Activity (KB [16]): 30.6%
- IC50 (R2 [4]): > 1000 nM

Compound: Nc1nc2c(c(=O)[nH]1)C[C@@H](CCc1ccc(C(=O)N[C@@H](CCC(=O)O)C(=O)O)cc1)CN2 [LOMETREXOL]
- IC50 [1]: > 1000 nM
